The list is not random: actives were taken first. Their share in the collection is about 2.6%.
TCR CD3 inh – blocks the human TCR-CD3 interaction. inhibition, % at 9.4 µM. hit rate 0.37% among 360,000. TAMRA-labeled TCR probe fluorescence, biochemical. AID 651800; in the data active means inhibition above about 19%;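 further: recombinant mutant TCR 2C K166C tagged with TAMRA read by polarization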
PRMT1 FP inh – inhibitors of human PRMT1 | Q99873 | recombinant PRMT1, activity-based probe fluorescence polarization | inhibition, % at 2.79 µM | hit rate 1.3% among 370,000 | AID 652257;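 active means inhibition above about 21% made by adding two undisclosed values, limit read from the data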
HTRA1 inh – inhibitors of human serine peptidase HTRA1; inhibition, % at 5.96 µM; recombinant HTRA1, FP-rhodamine activity-based probe, fluorescence polarization; hit rate 0.5% among 340,000; AID 504803; Q92743; in the data active means inhibition above about 36%
SIAE primary – human SIAE inhibition, primary screen; inhibition, % at 9.66 µM; SIAE FP-Rh probe binding, fluorescence polarization; Q9HAT2; hit rate 0.69% among 370,000;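 active means inhibition above a cutoff: mean of compounds within the control limits plus 3 SD of those, cut at about 17% in these data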
Target sequence (Q9HAT2 whole entry, looked up): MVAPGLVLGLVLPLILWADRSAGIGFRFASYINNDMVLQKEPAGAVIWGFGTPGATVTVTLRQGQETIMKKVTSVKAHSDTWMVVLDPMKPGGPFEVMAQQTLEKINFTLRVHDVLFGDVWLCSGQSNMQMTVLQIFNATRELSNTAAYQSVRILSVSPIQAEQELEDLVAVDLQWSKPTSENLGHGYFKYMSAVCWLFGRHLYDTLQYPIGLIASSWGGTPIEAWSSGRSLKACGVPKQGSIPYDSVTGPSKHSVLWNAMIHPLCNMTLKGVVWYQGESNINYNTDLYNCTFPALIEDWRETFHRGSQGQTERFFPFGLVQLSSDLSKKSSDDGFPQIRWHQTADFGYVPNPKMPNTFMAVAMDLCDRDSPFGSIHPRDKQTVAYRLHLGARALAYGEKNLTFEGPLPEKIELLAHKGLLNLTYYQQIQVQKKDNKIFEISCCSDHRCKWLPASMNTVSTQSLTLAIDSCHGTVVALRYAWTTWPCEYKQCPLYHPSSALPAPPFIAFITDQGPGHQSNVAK
ABHD4 inh – inhibitors of mouse ABHD4; inhibition, % at 8.92 µM; Q8VD66; purified mABHD4, FP-Rh probe fluorescence polarization; AID 720543; hit rate 0.54% among 370,000;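 active means inhibition exceeding the mean over every tested compound plus 3 SD, cut at about 30% in these data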
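Test system: mABHD4 protein | Buffer or medium: HEPES pH 7.0 buffer, 150 mM NaCl, 0.01% Pluronic F-127 | Probe or stimulus: FP-Rh fluorescent activity-based probe, added after compound pre-incubation | Timing: Pre-incubation 45 min, probe exposure 60 min, at 25 °C | Technique: Fluorescence polarization, excitation 525 nm, emission 598 nm, BODIPY TMR filters | Repeats: Single well per compound (singlicate)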
Hits are given with their value; n = inactive; x = no result shown.

SMILES	TCR CD3 inh	PRMT1 FP inh	HTRA1 inh	SIAE primary	ABHD4 inh
O=C(NCc1ccccc1)[C@H]1CCCN1C(=O)[C@H]1CCCN1C(=O)c1ccc(OC(F)(F)F)cc1	n	n	x	n	n
COC(=O)[C@@]12CCCCC3=C1N(CCC3)C(=O)[C@H]2CC(=O)N1CCOCC1	x	n	x	n	n
O=C(O)CCC(C(=O)O)n1c(O)c(C2=c3ccccc3=NC2=O)sc1=S (stereo not given)	n	23	n	n	n
O=S1(=O)C=CCN1Cc1cn(Cc2ccc(C(F)(F)F)cc2)nn1	x	n	x	n	n
CC(=O)OCC1=C(C(=O)O)N2C(=O)C(NC(=O)CC(C)c3ccccc3)C2SC1 (stereo not given)	n	22	n	n	n
COc1ccc(CNC(=O)c2ccc3c(c2)N(C)C(=O)CS3=O)cc1 (stereo not given)	n	22.4	n	n	n
CCN1C(=O)/C(=C2\SC(=S)N(NC(=O)c3cccnc3)C2=O)c2ccccc21	n	21	n	n	n
COc1ccc(-c2c(Cc3ccccc3)nc(NC(=O)c3ccccc3)n2Cc2ccccc2)cc1	x	n	x	n	n
COc1c(OC(C)=O)ccc(/C=C/c2ccc3cccc(OC)c3n2)c1[N+](=O)[O-]	n	n	n	n	n
CNC(=O)C1(CC(C)C)C=CCN1C(C)=O (stereo not given)	n	n	n	17	n
O=C(NCCc1ccccc1)c1ccc(=O)oc1	n	n	n	n	n
CCn1ccc(C(=O)NC2=NCCS2)n1	n	24	n	n	n
COc1ccc(C2OC3=C(Nc4cc(C)c(C)cc4N3)C2=O)cc1 (stereo not given)	n	n	n	n	n
Oc1cccc2ccc(/C=C/c3c(F)cccc3Cl)nc12	n	n	n	n	n
COc1ccccc1CCNC(=O)CCSc1nc(-c2ccco2)cc(C(F)(F)F)n1	n	23	n	n	n
CCN(C(=O)COc1cc(=O)n(CC)c2ccccc12)c1cc(Cl)ccc1OC	n	n	n	21.7	n
COc1ccc(NC(=O)/C(Cl)=C(/Cl)S(=O)Cc2ccc(Cl)cc2)cn1 (stereo not given)	n	32	n	n	n
CN(C)S(=O)(=O)c1cccc(-c2nnc(SCCNCCO)n2-c2ccc(F)cc2)c1	n	n	n	n	31
Cc1ccc(NC(=O)C2C3C=CC(O3)C2C(=O)O)cc1C (stereo not given)	n	n	n	n	n
CN1CCN(c2cc(N3CCN(C(=O)c4ccco4)CC3)c3c4c(onc24)-c2ccccc2C3=O)CC1	x	x	63	x	x
CCOC(=O)C1=C(C)N=c2s/c(=C\c3ccc(OCC(=O)O)c(OC)c3)c(=O)n2C1c1ccc(OC)cc1 (stereo not given)	n	32	n	n	n
CC(C)C[C@@H]1COc2cc(Br)ccc2S(=O)(=O)N1Cc1cn(Cc2ccc(F)cc2)nn1	x	n	x	n	n
O=C(c1ccco1)[C@@H]1[C@@H]2C(=O)N(c3ccc(Br)cc3)C(=O)[C@@H]2C2c3ccccc3C=CN21 (stereo not given in full)	n	25	n	n	n
N#C/C(=C\c1ccc(O)c(O)c1)S(=O)(=O)c1ccccc1	n	n	n	20	n
Cc1ccc2[nH]c(O)c(N=NC(N)=S)c2c1	n	n	n	n	n
SMILES	TCR CD3 inh	PRMT1 FP inh	HTRA1 inh	SIAE primary	ABHD4 inh
O=C(Sc1n[nH]c(=O)[nH]c1=O)c1ccccc1	n	88	n	n	n
CN(Cc1ccccc1)C(=O)OCc1cn(Cc2ccc(Cl)cc2)nn1	x	n	x	n	n
Cc1nc2sc(C(=O)NCc3ccc4c(c3)OCO4)c(N)c2c(C)c1Cl	x	22	x	n	n
Cc1ccc2c(c1C)NC(C(=O)O)C1CC=CC21 (stereo not given)	x	x	51	x	x
O=c1c2ccccc2n(Cc2ccno2)n1[C@@H](Cc1ccccc1)Cn1cc(-c2ccc(-c3ccccc3)cc2)nn1	x	n	x	n	n
CCOC(=O)c1nn(-c2ccccc2C)c(=O)c2c(N)scc12	n	25	n	n	n
Cc1ccc(NC(=O)c2nc(S(=O)(=O)Cc3ccccc3C)ncc2Cl)cc1C	n	35	n	n	n
CC(CCN1CCC(C(O)(c2ccccc2)c2ccccc2)CC1)Oc1ccc(OC(F)(F)F)cc1 (stereo not given)	x	n	x	n	n
Nn1cc(-c2ccccc2)nc1SCC(=O)Nc1ccc(S(N)(=O)=O)cc1	n	23	n	n	n
COc1cc(C(Nc2ccc3c(c2)OCO3)C(=O)NC2CCCCC2)cc(OC)c1OC (stereo not given)	n	25	n	n	n

Compound activity as filed in PubChem BioAssay.
